Data published in ChEMBL document CHEMBL3856239, “Synthesis and Antiobesity Properties of 6-(4-Chlorophenyl)-3-(4-((3,3-difluoro-1-hydroxycyclobutyl)methoxy)-3-methoxyphenyl)thieno[3,2-d]pyrimidin-4(3H)-one (BMS-814580): A Highly Efficacious Melanin Concentrating Hormone Receptor 1 (MCHR1) Inhibitor” (J Med Chem, 2016).

Experiments:
Rattus norvegicus [1] = assay: Antiobesity activity in pair-fed DIO Sprague-Dawley rat model assessed as reduction in body weight at 3 mg/kg, po qd for 28 days relative to vehicle control; assay type: functional; design: scale not given: the % may be the effect or the level left
Outline: (§1)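 Obese male SD rats on diet-induced obesity, 8/group, dosed orally once daily for 28 days with phosphate prodrug (0.03–3 mg/kg parent) in 14% propylene glycol/1% Tween/85% water; rimonabant 10 mg/kg control; pair-fed groups matched to 1 and 3 mg/kg intake; body weight and food measured daily, % change versus vehicle.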

Rattus norvegicus [2] = assay: Toxicity in DIO Sprague-Dawley rat assessed as biliary lesion formation at 10 mg/kg, po qd for 4 days; assay type: organism-based; details: in vivo, 96 h
[3] = Half life in rat at 1 mg/kg, iv; assay type: ADME, organism-based; details: in vivo
Outline: (§2)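 Rats, dogs and cynomolgus monkeys, n = 3: parent 1 mg/kg i.v. in PEG400:DMAC:water (70:5:25), or phosphate prodrug 10 mg/kg oral in Methocel:Tween80:water (0.5:0.1:99.4); plasma parent compound, Cmax, Tmax, AUC0-∞, half-life, clearance, Vss and bioavailability derived.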

[4] = Protein binding in rat plasma assessed as unbound fraction; assay type: ADME, cell-free
Outline: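 Plasma protein binding reported as % free drug in rat, DIO rat, dog, cynomolgus monkey, rabbit and human plasma.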

[5] = Metabolic stability in human liver microsomes assessed as compound remaining at 3 uM measured after 10 min; assay type: ADME; details: read-out: Stability
Outline: (§3)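 Test compound at 3.0 µM incubated with liver microsomes for 10 minutes; read-out is percent of parent remaining.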

[6] = Cardiotoxicity in anesthetized rabbit assessed as effect on heart rate; assay type: toxicity, tissue-based, Oryctolagus cuniculus
Outline: (§4)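 Anesthetized rabbits given compound to plasma concentrations up to 38 µM; QT and QRS duration, mean arterial blood pressure and heart rate recorded.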

[7] = AUC in rat at 1 mg/kg, iv; assay type: ADME, organism-based; details: in vivo; outline: as §2
[8] = Volume of distribution at steady state in rat at 1 mg/kg, iv; assay type: ADME, organism-based; details: in vivo, read-out: Vdss
Outline: (§5)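 Full PK in rat, dog and cynomolgus monkey. Oral arm: phosphate prodrug at 10 mg/kg parent-equivalent in Methocel:Tween80:water (0.5:0.1:99.4). Intravenous arm: parent at 1 mg/kg in PEG400:DMAC:water (70:5:25). n = 3 per species; individual Tmax values reported for dog and monkey.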

Rattus norvegicus [9] = assay: Antiobesity activity in pair-fed DIO Sprague-Dawley rat model assessed as reduction in caloric intake at 1 mg/kg, po qd for 28 days relative to vehicle control; assay type: functional; design: scale not given: the % may be the effect or the level left; outline: as §1
[10] = Mutagenic activity in Salmonella typhimurium by Ames test; assay type: toxicity; details: salmonella enterica subsp. enterica serovar typhimurium
[11] = Clearance rat at 1 mg/kg, iv; assay type: ADME, organism-based; details: in vivo; outline: as §2
[12] = Clearance in dog at 1 mg/kg, iv; assay type: ADME, organism-based, Canis lupus familiaris; details: in vivo; outline: as §2
Rattus norvegicus [13] = assay: Antiobesity activity in pair-fed DIO Sprague-Dawley rat model assessed as reduction in caloric intake at 3 mg/kg, po qd for 28 days relative to vehicle control; assay type: functional; design: scale not given: the % may be the effect or the level left; outline: as §1
[14] = biological target: Melanin-concentrating hormone receptor 1 (Homo sapiens, UniProt Q99705); assay: Antagonist activity at human MCHR1 expressed in HEK293 cells assessed as inhibition of MCH-stimulated calcium flux measured after 15 mins by FLIPR assay; assay type: functional, cell-based
Melanin-concentrating hormone receptor 1, sequence (Q99705 whole entry): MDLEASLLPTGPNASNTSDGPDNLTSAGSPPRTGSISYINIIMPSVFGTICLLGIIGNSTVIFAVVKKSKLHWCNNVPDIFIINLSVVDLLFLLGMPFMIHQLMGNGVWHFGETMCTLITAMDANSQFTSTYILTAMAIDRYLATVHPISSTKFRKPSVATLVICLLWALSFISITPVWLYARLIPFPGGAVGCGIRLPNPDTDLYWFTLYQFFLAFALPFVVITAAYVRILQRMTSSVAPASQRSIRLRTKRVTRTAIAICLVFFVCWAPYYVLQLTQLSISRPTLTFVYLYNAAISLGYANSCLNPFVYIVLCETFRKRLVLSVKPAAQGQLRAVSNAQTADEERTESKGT

hERG (KCNH2) = hERG (KCNH2) (Homo sapiens, UniProt Q12809); assay: Inhibition of human ERG at 10 uM
hERG (KCNH2), sequence (Q12809 whole entry): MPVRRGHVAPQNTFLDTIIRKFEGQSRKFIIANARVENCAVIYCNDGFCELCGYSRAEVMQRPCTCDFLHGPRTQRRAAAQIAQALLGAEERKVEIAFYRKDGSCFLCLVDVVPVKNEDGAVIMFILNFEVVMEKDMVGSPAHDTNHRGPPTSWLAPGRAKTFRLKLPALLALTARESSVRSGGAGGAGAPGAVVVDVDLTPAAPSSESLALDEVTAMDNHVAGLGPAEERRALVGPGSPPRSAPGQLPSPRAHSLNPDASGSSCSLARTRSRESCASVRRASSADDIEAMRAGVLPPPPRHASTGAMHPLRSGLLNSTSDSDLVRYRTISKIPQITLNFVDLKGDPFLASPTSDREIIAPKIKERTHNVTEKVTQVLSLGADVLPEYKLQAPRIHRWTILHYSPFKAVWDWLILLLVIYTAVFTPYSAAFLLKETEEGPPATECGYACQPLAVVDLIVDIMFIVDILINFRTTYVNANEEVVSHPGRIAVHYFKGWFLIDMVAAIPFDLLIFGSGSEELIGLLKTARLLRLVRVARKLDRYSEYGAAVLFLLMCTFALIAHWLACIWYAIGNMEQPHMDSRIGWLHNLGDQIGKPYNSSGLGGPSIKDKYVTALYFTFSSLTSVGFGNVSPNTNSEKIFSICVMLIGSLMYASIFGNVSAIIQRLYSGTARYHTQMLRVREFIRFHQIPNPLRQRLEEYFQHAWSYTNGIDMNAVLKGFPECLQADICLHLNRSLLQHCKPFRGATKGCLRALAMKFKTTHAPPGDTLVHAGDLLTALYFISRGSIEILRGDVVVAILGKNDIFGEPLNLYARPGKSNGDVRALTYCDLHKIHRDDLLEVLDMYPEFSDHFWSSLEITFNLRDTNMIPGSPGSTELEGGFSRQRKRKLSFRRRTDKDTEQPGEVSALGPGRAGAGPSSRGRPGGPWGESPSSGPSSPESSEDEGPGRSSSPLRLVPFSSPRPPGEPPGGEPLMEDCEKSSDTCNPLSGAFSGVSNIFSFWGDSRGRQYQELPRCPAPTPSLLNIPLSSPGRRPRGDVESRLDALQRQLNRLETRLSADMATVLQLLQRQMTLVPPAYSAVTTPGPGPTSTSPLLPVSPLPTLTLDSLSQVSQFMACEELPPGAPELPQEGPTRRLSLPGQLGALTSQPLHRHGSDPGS
Outline: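 In vitro ion-channel inhibition measured at 10 µM against hERG, Na (4 Hz) and L-type Ca channels; read-out is percent inhibition.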

Cytochrome P450 3A4 = Cytochrome P450 3A4 (Homo sapiens, UniProt P08684); assay: Inhibition of CYP3A4 (unknown origin); assay type: ADME
Cytochrome P450 3A4, sequence (P08684 whole entry): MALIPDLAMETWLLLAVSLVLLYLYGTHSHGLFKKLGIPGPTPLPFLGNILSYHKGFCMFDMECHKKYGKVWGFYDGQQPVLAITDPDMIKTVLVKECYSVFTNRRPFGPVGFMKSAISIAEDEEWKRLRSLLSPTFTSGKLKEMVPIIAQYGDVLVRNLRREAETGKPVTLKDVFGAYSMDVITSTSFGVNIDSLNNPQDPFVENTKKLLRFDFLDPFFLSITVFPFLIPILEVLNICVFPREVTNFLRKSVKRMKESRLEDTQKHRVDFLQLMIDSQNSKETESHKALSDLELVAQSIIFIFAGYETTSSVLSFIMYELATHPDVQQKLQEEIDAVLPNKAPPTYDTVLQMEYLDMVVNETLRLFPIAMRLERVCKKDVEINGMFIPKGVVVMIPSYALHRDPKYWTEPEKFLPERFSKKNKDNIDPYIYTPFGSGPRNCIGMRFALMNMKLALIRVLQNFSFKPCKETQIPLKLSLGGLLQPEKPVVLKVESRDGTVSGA

[15] = Volume of distribution at steady state in dog at 1 mg/kg, iv; assay type: ADME, organism-based, Canis lupus familiaris; details: in vivo, read-out: Vdss; outline: as §5
[16] = Metabolic stability in mouse liver microsomes assessed as compound remaining at 3 uM measured after 10 min; assay type: ADME; details: read-out: Stability; outline: as §3
Rattus norvegicus [17] = assay: Antiobesity activity in pair-fed DIO Sprague-Dawley rat model assessed as reduction in body weight at 1 mg/kg, po qd for 28 days relative to vehicle control; assay type: functional; design: scale not given: the % may be the effect or the level left; outline: as §1
Homo sapiens [18] = organism: Homo sapiens; assay: Inhibition of human PDE4 using [3H]cAMP at 10 uM
Cytochrome P450 2C9 = Cytochrome P450 2C9 (Homo sapiens, UniProt P11712); assay: Inhibition of CYP2C9 (unknown origin); assay type: ADME
Cytochrome P450 2C9, sequence (P11712 whole entry): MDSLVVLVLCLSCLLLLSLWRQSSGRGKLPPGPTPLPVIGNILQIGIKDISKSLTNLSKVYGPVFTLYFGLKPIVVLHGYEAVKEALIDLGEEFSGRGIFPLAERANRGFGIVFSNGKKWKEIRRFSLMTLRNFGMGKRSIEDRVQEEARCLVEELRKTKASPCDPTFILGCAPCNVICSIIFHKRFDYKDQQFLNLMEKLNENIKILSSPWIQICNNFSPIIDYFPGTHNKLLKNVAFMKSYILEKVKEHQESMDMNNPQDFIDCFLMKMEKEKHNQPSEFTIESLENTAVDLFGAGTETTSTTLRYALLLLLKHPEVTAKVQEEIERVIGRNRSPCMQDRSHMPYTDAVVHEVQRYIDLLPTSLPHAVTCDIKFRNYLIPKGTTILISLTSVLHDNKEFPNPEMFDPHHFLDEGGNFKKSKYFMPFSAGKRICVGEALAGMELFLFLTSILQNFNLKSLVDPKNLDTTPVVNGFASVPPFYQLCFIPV
Outline: (§6)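 CYP1A2, 2C8, 2C9, 2C19, 2D6 and 3A4 tested for inhibition, with 40 µM as the top tested limit.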

[19] = Cardiotoxicity in anesthetized rabbit assessed as prolongation of QT intervals up to plasma concentration of 38 uM; assay type: toxicity, Oryctolagus cuniculus; outline: as §4
Cytochrome P450 1A2 = biological target: T1, Cytochrome P450 1A2 (Homo sapiens, UniProt P05177); assay: Inhibition of CYP1A2 (unknown origin); assay type: ADME; outline: as §6
T1 sequence (P05177 whole entry): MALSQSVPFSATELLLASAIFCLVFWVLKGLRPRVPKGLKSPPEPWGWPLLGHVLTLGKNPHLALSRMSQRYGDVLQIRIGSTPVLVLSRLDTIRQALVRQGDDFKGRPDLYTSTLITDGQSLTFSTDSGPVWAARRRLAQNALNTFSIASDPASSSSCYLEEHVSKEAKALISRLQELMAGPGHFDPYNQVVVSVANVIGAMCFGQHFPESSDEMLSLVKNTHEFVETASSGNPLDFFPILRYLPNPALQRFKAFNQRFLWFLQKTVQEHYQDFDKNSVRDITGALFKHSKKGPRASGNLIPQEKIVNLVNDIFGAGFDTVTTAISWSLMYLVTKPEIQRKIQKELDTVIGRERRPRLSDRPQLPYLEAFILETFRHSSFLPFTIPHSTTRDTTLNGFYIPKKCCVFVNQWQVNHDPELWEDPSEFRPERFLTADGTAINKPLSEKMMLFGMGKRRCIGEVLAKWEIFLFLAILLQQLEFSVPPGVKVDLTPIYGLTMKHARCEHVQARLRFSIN

Cytochrome P450 2D6 = Cytochrome P450 2D6 (Homo sapiens, UniProt P10635); assay: Inhibition of CYP2D6 (unknown origin); assay type: ADME
Cytochrome P450 2D6, sequence (P10635 whole entry): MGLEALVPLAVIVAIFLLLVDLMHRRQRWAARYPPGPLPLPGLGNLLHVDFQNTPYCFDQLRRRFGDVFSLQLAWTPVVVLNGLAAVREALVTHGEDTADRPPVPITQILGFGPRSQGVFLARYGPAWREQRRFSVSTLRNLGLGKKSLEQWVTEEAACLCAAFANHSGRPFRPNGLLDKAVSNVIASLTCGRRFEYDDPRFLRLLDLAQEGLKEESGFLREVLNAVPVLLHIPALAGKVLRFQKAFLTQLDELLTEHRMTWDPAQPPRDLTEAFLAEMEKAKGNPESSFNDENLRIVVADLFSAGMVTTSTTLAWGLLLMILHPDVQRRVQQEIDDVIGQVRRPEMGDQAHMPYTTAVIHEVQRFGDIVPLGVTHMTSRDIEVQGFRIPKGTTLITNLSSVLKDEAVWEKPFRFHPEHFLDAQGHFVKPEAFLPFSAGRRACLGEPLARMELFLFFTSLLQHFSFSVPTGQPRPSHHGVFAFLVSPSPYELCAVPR

[20] = Cardiotoxicity in anesthetized rabbit assessed as effect on mean arterial blood pressure; assay type: toxicity, tissue-based, Oryctolagus cuniculus; outline: as §4
[21] = Displacement of [Phe13,125I]Tyr19]-MCH from human MCHR1 E4Q/A5T double mutant expressed in HEK293 cells by TopCount scintillation counting method; assay type: cell-based
[22] = AUC in dog at 1 mg/kg, iv; assay type: ADME, organism-based, Canis lupus familiaris; details: in vivo; outline: as §2
[23] = Half life in cynomolgus monkey at 1 mg/kg, iv; assay type: ADME, organism-based, Macaca fascicularis; details: in vivo; outline: as §2
Homo sapiens [24] = organism: Homo sapiens; assay: Inhibition of sodium channel (unknown origin) at 10 uM and 4 Hz
[25] = Solubility of the compound in phosphate buffer at pH 6.4; assay type: physicochemical
Outline: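 Solubility of parent compounds and prodrugs measured in 50 mM phosphate buffer, pH 6.4.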

[26] = Metabolic stability in rat liver microsomes assessed as compound remaining at 3 uM measured after 10 min; assay type: ADME; details: read-out: Stability; outline: as §3
[27] = Cardiotoxicity in anesthetized rabbit assessed as prolongation of QRS intervals up to plasma concentration of 38 uM; assay type: toxicity, Oryctolagus cuniculus; outline: as §4
[28] = Binding affinity to cynomolgus monkey MCHR1; design: species or system Macaca fascicularis
[29] = Protein binding in Sprague-Dawley rat plasma at 10 mg/kg, po qd for 4 days; assay type: ADME, organism-based; details: read-out: PPB

COc1cc(-n2cnc3cc(-c4ccc(Cl)cc4)sc3c2=O)ccc1OCC1(O)CC(F)(F)C1
Activity (Rattus norvegicus [1]): 4.1% | Activity (Rattus norvegicus [2]): Non-Toxic | half-life [3]: > 1440 min | Fu [4]: 0.2% | remaining at 10 min, 3 µM [5]: 90% | Activity [6]: Non-Toxic | AUC [7]: 11.5 µM·h | Vd [8]: 4.1 L/kg | Activity (Rattus norvegicus [9]): 14.3% | Activity [10]: Non-Toxic | clearance [11]: 0.9 mL/min/kg | clearance [12]: 6.9 mL/min/kg | Activity (Rattus norvegicus [13]): 14.7% | Kb [14]: 117 nM | inhibition at 10 µM (hERG (KCNH2)): 43% | INH (Cytochrome P450 3A4): > 40 µM | Vd [15]: 7.2 L/kg | remaining at 10 min, 3 µM [16]: 100% | Activity (Rattus norvegicus [17]): 4.2% | inhibition (Homo sapiens [18]): 68% | INH (Cytochrome P450 2C9): > 40 µM | Activity [19]: Non-Toxic | INH (Cytochrome P450 1A2): > 40 µM | INH (Cytochrome P450 2D6): > 40 µM | Activity [20]: Non-Toxic | Ki [21]: 16.9 nM | AUC [22]: 5.2 µM·h | half-life [23]: 2220 min | inhibition (Homo sapiens [24]): 21% | solubility [25]: < 1 µg/mL | remaining at 10 min, 3 µM [26]: 95% | Activity [27]: Non-Toxic | Ki [28]: 4.9 nM | fraction unbound at 96 h [29]: < 0.02
